Bioassay records deposited in PubChem BioAssay by several laboratories.
Only some compounds are listed: those with a hit (about 4.3% of all), similar ones and a draw of the others.
TAAR1 agonist: agonists of human TAAR1; actives 0.99% (n = 360,000); AID 624467; Q96RJ0; CHO RD-HGA16 TAAR1, Fluo-8 calcium fluorescence; vehicle wells 0%, saturating PEA agonist 100%; activation, % at 3 µM;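 active = activation above the mean activation of all test compounds in the run plus 3 SD, cut at about 38% in these data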
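System: CHO-derived RD-HGA16 cells with stable Gα16 and human TAAR1 / Times: 17-24 h plating, Fluo-8 75 min 37 °C, 30 min RT / Technique: calcium-sensitive Fluo-8 signal, excitation 470-495, emission 515-575 nm / Measure: % activation relative to PEA EC100 response / Benchmarks: DMSO and PEA EC100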
MC4R ag barr: agonists of human melanocortin 4 receptor (MC4R) beta-arrestin | actives 0.98% (n = 360,000) | U2OS MC4R beta-arrestin complementation, luminescence; percent of melanotan II response, DMSO zero | AID 540308 | activation, % at 8.9 µM | P32245;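 active = activation above a per-plate cutoff, the mean activation of sample wells on that plate plus 3 SD, cut at about 8% in these data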
Beta2AR agonist: human beta-2 adrenergic receptor agonism by FAP; P07550; Am2.2-beta2AR cells, FAP receptor internalization, flow cytometry; response, % (no concentration beside the values); actives 0.43% (n = 340,000); AID 504454;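 active = response above a set limit, near 3 SD of response in nonfluorescent compounds, cut at about 42% in these data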
TAAR1 antagonist: human TAAR1 antagonism | AID 624466 | CHO RD-HGA16 TAAR1, Fluo-8 calcium fluorescence, antagonist | Q96RJ0 | inhibition, % at 3 µM | actives 1.5% (n = 360,000);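 active = inhibition above a per-plate cutoff, the mean inhibition of test compounds on that plate plus 3 SD, cut at about 49% in these data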
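Assay system: RD-HGA16 CHO cells with stable hTAAR1 and Gα16 / Reagent: EC80 β-phenethylamine stimulus / Doses: 3 µM, single point / Timing: dye loading 75 min at 37 °C, then 30 min room temperature / Measured by: Fluo-8 intracellular calcium dye fluorescence, real-time kinetic reads / Controls: vehicle wells and EC80 agonist wells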
m5-HT2A agonist: agonists of mouse serotonin 5-HT2A receptor (HTR2A); P35363; CHO-K1 mHTR2A beta-arrestin complementation, luminescence; percent of 30 µM serotonin response; activation, % at 7.6 µM; actives 0.66% (n = 360,000); AID 624169;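 active = activation above a run cutoff, the mean activation of all tested compounds plus 3 SD, cut at about 14% in these data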
Target sequence (P35363 whole entry, looked up): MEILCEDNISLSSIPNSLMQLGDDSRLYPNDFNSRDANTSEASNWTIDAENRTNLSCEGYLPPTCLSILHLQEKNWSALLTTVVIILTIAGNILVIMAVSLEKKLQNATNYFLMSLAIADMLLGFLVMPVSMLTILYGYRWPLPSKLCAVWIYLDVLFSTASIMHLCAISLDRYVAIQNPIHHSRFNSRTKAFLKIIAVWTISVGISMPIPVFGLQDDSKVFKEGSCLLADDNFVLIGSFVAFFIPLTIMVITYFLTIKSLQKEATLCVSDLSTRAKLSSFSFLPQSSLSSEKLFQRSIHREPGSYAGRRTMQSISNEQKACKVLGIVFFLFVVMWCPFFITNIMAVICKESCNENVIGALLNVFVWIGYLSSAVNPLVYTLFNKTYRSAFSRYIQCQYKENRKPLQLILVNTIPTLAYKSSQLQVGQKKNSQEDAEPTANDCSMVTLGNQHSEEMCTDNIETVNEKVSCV
MC4R antag cAMP: blocks human MC4R cAMP signaling; P32245; MC4R-expressing cells, MTII-stimulated cAMP, LANCE TR-FRET; inhibition, % at 6.5 µM; actives 0.48% (n = 360,000);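 active = inhibition above its plate's cutoff, the mean of tested wells on that plate plus 3 SD, cut at about 29% in these data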
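Assay system: U2OS-MC4R stable cell line; Also added: Melanotan II; Technique: Eu-cAMP/anti-cAMP TR-FRET, emission 671 nm; Times: 30-min compound, 1-h challenge, 1-h detection, room temperature.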
OPRM1 ag: OPRM1 agonism in mouse HTR2A counterscreen. shares compounds with m5-HT2A agonist. U2OS OPRM1 beta-arrestin PathHunter, luminescence; DMSO 0%, DAMGO 9.3 µM 100%. activation, % at 9.3 µM. actives 5.3% (n = 2,300). AID 624380;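 active = mean activation above the mean of DMSO-only wells plus 3 SD, cut at about 0.5% in these data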
m5-HT2A ag conf: mouse HTR2A agonism confirmed. CHO-K1 PathHunter beta-arrestin recruitment, luminescence; DMSO 0%, 30 µM serotonin 100%. shares compounds with m5-HT2A agonist. actives 19% (n = 2,300). activation, % at 7.6 µM;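 active = mean activation across triplicates above the hit threshold derived in the original primary screen, cut at about 15% in these data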
nonsel antag count: nonselective antagonism, TAAR1 counter-screen; shares compounds with TAAR1 antagonist; counterscreen cell line, calcium fluorescence, antagonist mode; inhibition, % at 3 µM; actives 77% (n = 2,400); in the data active = inhibition above about 22%;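 note: CHO-Ga16 host cells stimulated with ATP at an EC80 level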
TAAR1 antag conf: confirmation of human TAAR1 antagonists; TAAR1-expressing cells, fluorescence antagonist read-out; inhibition, % at 3 µM; shares compounds with TAAR1 antagonist; actives 40% (n = 2,400); AID 651785; in the data active = inhibition above about 49%;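 note: CHO-Ga16 host cells challenged with agonist PEA near its EC80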
Ga16 ag counter-1: nonselective Ga16 agonism, counter-screen | shares compounds with TAAR1 antagonist | Ga16-expressing cells, calcium fluorescence, agonist counterscreen | activation, % at 3 µM | actives 18% (n = 2,400) | AID 651953; in the data active = activation above about 12%
TAAR1 ag count: counter-screen for human TAAR1 antagonists: TAAR1 agonists; hTAAR1 cell line, fluorescence activation, agonist mode; shares compounds with TAAR1 antagonist; actives 2% (n = 2,400); activation, % at 3 µM; in the data active = activation above about 37%;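 note: CHO cells stably expressing TAAR1 with calcium dye readout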
TAAR1 ag conf: confirmation of human TAAR1 agonists; activation, % at 3 µM; actives 82% (n = 2,400); shares compounds with TAAR1 agonist; CHO RD-HGA16 TAAR1, Fluo-8 calcium fluorescence; scaled: DMSO 0%, maximal phenethylamine 100%;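 active = activation above a cutoff set at the run's mean compound activation plus 3 SD, cut at about 39% in these data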
Ga16 ag counter-2: nonselective agonism, TAAR1 counter-screen | CHO-Ga16 parental, Fluo-8 calcium fluorescence; normalized to maximal ATP response, DMSO zero | activation, % at 3 µM | shares compounds with TAAR1 agonist | actives 50% (n = 2,400);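 active = activation above the run cutoff, the mean activation over all tested wells plus 3 SD, cut at about 12% in these data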
TAAR1 desens: human TAAR1 agonist that also desensitizes the receptor | shares compounds with TAAR1 agonist | CHO RD-HGA16 hTAAR1, Fluo-8 calcium, beta-PEA response inhibition | inhibition, % at 3 µM | actives 46% (n = 2,400);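 active = inhibition above the run cutoff, the mean inhibition of all test compounds plus 3 SD, cut at about 49% in these data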;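 note: beta-PEA stimulus applied at its EC80; loss of beta-PEA calcium signal after compound pretreatment read as receptor desensitization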
Ga16 nonsel ant: counter-screen for TAAR1 agonists: nonselective Ga16 antagonists | shares compounds with TAAR1 agonist | CHO-Ga16 ATP-induced calcium, Fluo-8 fluorescence | inhibition, % at 3 µM | actives 39% (n = 2,400) | AID 651952;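 active = inhibition above the plate's mean compound inhibition plus 3 SD, computed per plate, cut at about 22% in these data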
Numbers stand for hits; ! = not active in a repeat.

CCOc1ccc(Cl)cc1CNCCc1ccc(F)cc1 was read as TAAR1 agonist inactive, MC4R ag barr inactive, Beta2AR agonist inactive, TAAR1 antagonist inactive, m5-HT2A agonist inactive and MC4R antag cAMP inactive.
For C=C1C(C)C2C(Cc3ccccc3)NC(=O)C23C(OC(C)=O)C=CC(C)(O)CC(C)CC=CC3C1O (stereo unspecified) the results were TAAR1 agonist inactive, MC4R ag barr inactive, Beta2AR agonist inactive, TAAR1 antagonist inactive, m5-HT2A agonist inactive and MC4R antag cAMP inactive.
`O=C1NC(=O)C(=Cc2coc3ccc(O)cc3c2=O)C(=O)N1` gave TAAR1 agonist inactive, MC4R ag barr inactive, Beta2AR agonist inactive, TAAR1 antagonist inactive, m5-HT2A agonist inactive and MC4R antag cAMP inactive.
For Cc1cccc(OP(N)(=O)Oc2cccc(C)c2)c1 the results were TAAR1 agonist inactive, MC4R ag barr inactive, Beta2AR agonist inactive, TAAR1 antagonist inactive, m5-HT2A agonist inactive and MC4R antag cAMP inactive.
For C=C1[C@@H](C)[C@H]2[C@H](Cc3ccccc3)NC(=O)[C@]23OC(=O)/C=C/[C@H](O)CCC[C@@H](C)C/C=C/[C@H]3[C@@H]1O the results were TAAR1 agonist inactive, MC4R ag barr inactive, Beta2AR agonist inactive, TAAR1 antagonist 72, m5-HT2A agonist inactive, MC4R antag cAMP inactive, nonsel antag count 32, TAAR1 antag conf 55, Ga16 ag counter-1 inactive and TAAR1 ag count inactive.
For Cc1cccc(OP(=O)(NCc2ccccc2)Oc2cccc(C)c2)c1 the results were TAAR1 agonist inactive, MC4R ag barr inactive, Beta2AR agonist inactive, TAAR1 antagonist 80, m5-HT2A agonist inactive, MC4R antag cAMP inactive, nonsel antag count 34, TAAR1 antag conf 78, Ga16 ag counter-1 13 and TAAR1 ag count inactive.
`O=c1[nH]c2ccccc2n1C1CCN(C(CCc2ccccc2)c2nnnn2C2CCCCC2)CC1` (stereo unspecified) gave TAAR1 agonist inactive, TAAR1 antagonist 58, m5-HT2A agonist inactive, nonsel antag count 26, TAAR1 antag conf inactive, Ga16 ag counter-1 inactive and TAAR1 ag count inactive.
`CSCCC(c1nnnn1C1CCCC1)N1CCC(n2c(=O)[nH]c3ccccc32)CC1` (stereo unspecified) gave TAAR1 agonist inactive, TAAR1 antagonist 56, m5-HT2A agonist inactive, nonsel antag count 23, TAAR1 antag conf inactive, Ga16 ag counter-1 inactive and TAAR1 ag count inactive.
C=CCn1c(O)c(C(C)=NCCC(c2ccccc2)c2ccccc2)c(=O)[nH]c1=O was read as TAAR1 agonist inactive, MC4R ag barr inactive, Beta2AR agonist inactive, TAAR1 antagonist 52, m5-HT2A agonist inactive, MC4R antag cAMP inactive, nonsel antag count 27, TAAR1 antag conf inactive, Ga16 ag counter-1 inactive and TAAR1 ag count inactive.
COc1cc(CC(C)N)c(OC)cc1I (stereo unspecified) was read as TAAR1 agonist 40!, MC4R ag barr inactive, Beta2AR agonist inactive, TAAR1 antagonist inactive, m5-HT2A agonist 70, MC4R antag cAMP inactive, OPRM1 ag inactive, m5-HT2A ag conf 39, TAAR1 ag conf 39, Ga16 ag counter-2 inactive, TAAR1 desens inactive and Ga16 nonsel ant inactive.
CSCCC(c1nnnn1-c1c(C)cccc1C)N1CCC(n2c(=O)[nH]c3ccccc32)CC1 (stereo unspecified) was read as TAAR1 agonist inactive, TAAR1 antagonist 53, m5-HT2A agonist inactive, nonsel antag count 24, TAAR1 antag conf 55, Ga16 ag counter-1 inactive and TAAR1 ag count inactive.
Screening CC(=O)C1(c2ccccc2)CCN(C(=O)C2CCC(=O)N(CCc3cccc(F)c3)C2)CC1 (stereo unspecified) returned TAAR1 agonist inactive, MC4R ag barr inactive, Beta2AR agonist inactive, TAAR1 antagonist 61, m5-HT2A agonist inactive, MC4R antag cAMP inactive, nonsel antag count inactive, TAAR1 antag conf inactive, Ga16 ag counter-1 inactive and TAAR1 ag count inactive.
For CN1C[C@H](CO)C[C@@H]2c3cccc4[nH]cc(c34)C[C@H]21 the results were TAAR1 agonist 42, MC4R ag barr inactive, Beta2AR agonist inactive, TAAR1 antagonist inactive, m5-HT2A agonist 23, MC4R antag cAMP inactive, OPRM1 ag inactive, m5-HT2A ag conf 113, TAAR1 ag conf 57, Ga16 ag counter-2 inactive, TAAR1 desens inactive and Ga16 nonsel ant inactive.
CC[n+]1c(SC)ccc2cc(OC)ccc21 was read as TAAR1 agonist inactive, MC4R ag barr inactive, Beta2AR agonist inactive, TAAR1 antagonist inactive, m5-HT2A agonist inactive and MC4R antag cAMP inactive.
